According to ChEMBL document CHEMBL2163323, “Characterization and solubilization of pyrrole-imidazole polyamide aggregates” (J Med Chem, 2012):

Key:
[1] = Solubility of the compound in 0.1 % DMSO/PBS solution at 4 uM after 2 hrs by HPLC analysis in presence of 50 mM 2-hydroxypropyl-beta-cyclodextrin; type: physicochemical; conditions: buffer
In short: (§1)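 The 4 mM DMSO stock was diluted 1000× into PBS containing 35 mM dextrose, 5 mM γCD, 50 mM HpβCD or 6 mg/mL hypromellose. Samples were sonicated 20 min at 25 °C, equilibrated 2 h at room temperature and centrifuged. The soluble fraction was measured by HPLC peak area at 310 nm against a standard curve. Values are SD of ≥3 independent measurements.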

[2] = Solubility of the compound in 0.1 % DMSO/PBS solution at 4 uM after 2 hrs by HPLC analysis; type: physicochemical; conditions: buffer
In short: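 A 4 mM DMSO stock was diluted 1000× into PBS, vortexed, sonicated 20 min at 25 °C and equilibrated 2 h at room temperature. After centrifugation for 20 min, the supernatant was analysed by HPLC at 310 nm against a standard curve. Maximum concentration was estimated from quantitation of the stock in 0.1% DMSO/water. Values are SD of ≥3 independent measurements.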

[3] = Solubility of the compound in 0.1 % DMSO/PBS solution assessed as radius of the aggregate particle at 4 uM measured over 10 mins by dynamic light scattering method; type: physicochemical; conditions: buffer
In short: (§2)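 DMSO stocks (1, 4, 10 mM) were centrifuged, then diluted 1000× into PBS (final 0.1% DMSO). Dynamic light scattering used a 659 nm laser at a 90° angle and 25 °C, with 10–15 s acquisitions over 10 min. Radius came from a cumulant fit of averaged autocorrelation functions at the lowest concentration giving 3× buffer signal. Values are SD of ≥3 independent measurements.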

[4] = Solubility of the compound in 0.1 % DMSO/PBS solution assessed as radius of the aggregate particle at 1 uM measured over 10 mins by dynamic light scattering method; type: physicochemical; conditions: buffer; in short: as §2
[5] = Solubility of the compound in 0.1 % DMSO/PBS solution at 4 uM after 2 hrs by HPLC analysis in presence of 35 mM dextrose; type: physicochemical; conditions: buffer; in short: as §1
[6] = Solubility of the compound in 0.1 % DMSO/PBS solution at 4 uM after 2 hrs by HPLC analysis in presence of 5 mM gamma-cyclodextrin; type: physicochemical; conditions: buffer; in short: as §1
[7] = Solubility of the compound in 0.1 % DMSO/PBS solution at 4 uM after 2 hrs by HPLC analysis in presence of 6 mg/ml hypromellose; type: physicochemical; conditions: buffer; in short: as §1
A549 [8] = test: Drug uptake in human A549 cells incubated with mouse plasma isolated 4.5 hr post administration with compound measured after 16 hrs by confocal microscopy; type: ADME, cell-based
In short: (§3)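 A549 cells were seeded at 100k cells/mL in F-12K/10% FBS and allowed to adhere for 18 h at 37 °C in 5% CO2. Medium was replaced with 200 μL fresh medium plus 20 μL plasma. The plasma came from mice given 120 nmol IP in 20% DMSO/80 mM HpβCD/PBS. After 16 h, live cells were imaged by confocal microscopy (63× oil objective, fluorescein filters).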

[9] = Solubility of the compound in 20 % DMSO/PBS; type: physicochemical; conditions: buffer
A549 [10] = test: Drug uptake in human A549 cells incubated with mouse plasma isolated 1.5 hr post administration with compound measured after 16 hrs by confocal microscopy; type: ADME, cell-based; in short: as §3
Plasma [11] = test: Drug uptake in C57Bl/6 mouse plasma at 120 nmol, ip in 1 % DMSO/80 mM HPbeta-CD/PBS vehicle measured after 24 hrs; type: ADME, organism-based; conditions: in vivo
In short: (§4)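 C57bl/6 mice, 8–12 weeks old, received an IP injection of 200 μL PBS containing 120 nmol compound in the stated vehicle. Under isoflurane, blood was drawn retro-orbitally at three time points. Plasma from four mice was pooled (5 μL each), precipitated with methanol, spiked with Boc-Py-OMe as internal control, and quantified by HPLC at 310 nm against a standard curve.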

[12] = Plasma concentration of compound in C57Bl/6 mouse at 120 nmol, ip in 1 % DMSO/80 mM HPbeta-CD/PBS vehicle measured after 1.5 hrs; type: ADME, organism-based; in short: as §4
[13] = Plasma concentration of compound in C57Bl/6 mouse at 120 nmol, ip in 20 % DMSO/PBS vehicle measured after 1.5 hrs; type: ADME, organism-based; in short: as §4
Plasma [14] = test: Drug uptake in C57Bl/6 mouse plasma at 120 nmol, ip in 20 % DMSO/PBS vehicle measured after 24 hrs; type: ADME, organism-based; conditions: in vivo; in short: as §4

| solubility [2] | Activity [3] [nm] | SMILES | also measured |
| --- | --- | --- | --- |
| Insoluble | 176 | CN(CCCNC(=O)c1cccc(C(=O)O)c1)CCCNC(=O)c1cc(NC(=O)c2cc(NC(=O)c3cc(NC(=O)c4cc(NC(=O)C[C@H](CNC(=O)c5cc(NC(=O)c6cc(NC(=O)c7nc(NC(=O)c8nccn8C)cn7C)cn6C)cn5C)NC(=O)c5ccccc5)cn4C)cn3C)cn2C)cn1C | solubility [1]: soluble; Activity [4]: 123 nm |
|  |  | CN(CCCNC(=O)c1cc(NC(=O)c2cc(NC(=O)c3cc(NC(=O)c4nc(NC(=O)C[C@@H](N)CNC(=O)c5cc(NC(=O)c6cc(NC(=O)c7cc(NC(=O)c8nccn8C)cn7C)cn6C)cn5C)cn4C)cn3C)cn2C)cn1C)CCCNC(=S)Nc1ccc(-c2c3ccc(=O)cc-3oc3cc(O)ccc23)c(C(=O)O)c1 | Activity [4]: 294 nm |
| Insoluble | 197 | Cn1cc2cc1C(=O)NCCCC(=O)Nc1cn(C)c(n1)C(=O)Nc1cn(C)c(n1)C(=O)Nc1cc(n(C)c1)C(=O)Nc1cc(n(C)c1)C(=O)NC[C@H](N)CC(=O)Nc1cc(n(C)c1)C(=O)Nc1cc(n(C)c1)C(=O)Nc1cc(n(C)c1)C(=O)N2 | solubility [5]: Insoluble; solubility [6]: soluble; solubility [7]: soluble |
| Insoluble | 347 | Cn1cc2cc1C(=O)NC[C@H](N)CC(=O)Nc1cc(n(C)c1)C(=O)Nc1cc(n(C)c1)C(=O)Nc1cc(n(C)c1)C(=O)Nc1cc(n(C)c1)C(=O)NC[C@H](N)CC(=O)Nc1cn(C)c(n1)C(=O)Nc1cn(C)c(n1)C(=O)Nc1cc(n(C)c1)C(=O)N2 |  |
| Insoluble | 104 | CN(CCCNC(=O)c1cccc(C(=O)O)c1)CCCNC(=O)c1cc(NC(=O)c2cc(NC(=O)c3cc(NC(=O)c4nc(NC(=O)C[C@@H](N)CNC(=O)c5cc(NC(=O)c6cc(NC(=O)c7cc(NC(=O)c8nccn8C)cn7C)cn6C)cn5C)cn4C)cn3C)cn2C)cn1C |  |
|  |  | CN(CCCNC(=O)c1cc(NC(=O)c2cc(NC(=O)c3cc(NC(=O)c4cc(NC(=O)[C@H](N)CCNC(=O)c5cc(NC(=O)c6cc(NC(=O)c7nc(NC(=O)c8nccn8C)cn7C)cn6C)cn5C)cn4C)cn3C)cn2C)cn1C)CCCNC(=S)Nc1ccc(-c2c3ccc(=O)cc-3oc3cc(O)ccc23)c(C(=O)O)c1 | Drug uptake (A549 [8]): Not Active; solubility [9]: Insoluble; Drug uptake (A549 [10]): Active |
| Insoluble | 74 | CC(=O)N[C@@H](CNC(=O)c1cc(NC(=O)c2cc(NC(=O)c3cc(NC(=O)c4nccn4C)cn3C)cn2C)cn1C)CC(=O)Nc1cn(C)c(C(=O)Nc2cc(C(=O)Nc3cc(C(=O)Nc4cc(C(=O)NCCCN(C)CCCNC(=O)c5cccc(C(=O)O)c5)n(C)c4)n(C)c3)n(C)c2)n1 |  |
|  |  | CN(CCCNC(=O)c1cc(NC(=O)c2cc(NC(=O)c3cc(NC(=O)c4nc(NC(=O)C[C@H](CNC(=O)c5cc(NC(=O)c6cc(NC(=O)c7cc(NC(=O)c8nccn8C)cn7C)cn6C)cn5C)NC(=O)c5ccccc5)cn4C)cn3C)cn2C)cn1C)CCCNC(=S)Nc1ccc(-c2c3ccc(=O)cc-3oc3cc(O)ccc23)c(C(=O)O)c1 | Activity [4]: 147 nm |
| Insoluble | 108 | CN(CCCNC(=O)c1cccc(C(=O)O)c1)CCCNC(=O)c1cc(NC(=O)c2cc(NC(=O)c3cc(NC(=O)c4cc(NC(=O)C[C@@H](N)CNC(=O)c5cc(NC(=O)c6cc(NC(=O)c7nc(NC(=O)c8nccn8C)cn7C)cn6C)cn5C)cn4C)cn3C)cn2C)cn1C | solubility [1]: soluble |
| Insoluble | 127 | CN(CCCNC(=O)c1cccc(C(=O)O)c1)CCCNC(=O)c1cc(NC(=O)c2cc(NC(=O)c3cc(NC(=O)c4nc(NC(=O)C[C@H](CNC(=O)c5cc(NC(=O)c6cc(NC(=O)c7cc(NC(=O)c8nccn8C)cn7C)cn6C)cn5C)NC(=O)c5ccccc5)cn4C)cn3C)cn2C)cn1C | Activity [4]: 87 nm |
| Insoluble | 124 | CN(CCCNC(=O)c1cccc(C(=O)O)c1)CCCNC(=O)c1cc(NC(=O)c2cc(NC(=O)c3cc(NC(=O)c4cc(NC(=O)[C@H](N)CCNC(=O)c5cc(NC(=O)c6cc(NC(=O)c7nc(NC(=O)c8nccn8C)cn7C)cn6C)cn5C)cn4C)cn3C)cn2C)cn1C | Drug uptake (Plasma [11]): Not Active; concentration at 1.5 h [12]: 13 µM; solubility [5]: Insoluble; solubility [6]: soluble; solubility [7]: soluble; solubility [1]: soluble; concentration at 1.5 h [13]: 13 µM; Drug uptake (Plasma [14]): Not Active |
| Insoluble | 182 | CN(CCCNC(=O)c1cccc(C(=O)O)c1)CCCNC(=O)c1cc(NC(=O)c2cc(NC(=O)c3cc(NC(=O)c4nc(NC(=O)[C@H](N)CCNC(=O)c5cc(NC(=O)c6cc(NC(=O)c7cc(NC(=O)c8nccn8C)cn7C)cn6C)cn5C)cn4C)cn3C)cn2C)cn1C |  |
| Insoluble | 100 | CC(=O)N[C@@H](CNC(=O)c1cc(NC(=O)c2cc(NC(=O)c3nc(NC(=O)c4nccn4C)cn3C)cn2C)cn1C)CC(=O)Nc1cc(C(=O)Nc2cc(C(=O)Nc3cc(C(=O)Nc4cc(C(=O)NCCCN(C)CCCNC(=O)c5cccc(C(=O)O)c5)n(C)c4)n(C)c3)n(C)c2)n(C)c1 | solubility [1]: soluble |
| Insoluble | 182 | CC(=O)N[C@H]1CNC(=O)c2cc(cn2C)NC(=O)c2cc(cn2C)NC(=O)c2nc(cn2C)NC(=O)c2nc(cn2C)NC(=O)C[C@@H](NC(C)=O)CNC(=O)c2cc(cn2C)NC(=O)c2cc(cn2C)NC(=O)c2cc(cn2C)NC(=O)c2cc(cn2C)NC(=O)C1 |  |
